Sampled rows, rich in hits. Any-hit rate of the full collection: about 1.5%.
CRFBP-R2 block: antagonists of CRF-BP/CRF-R2 complex, primary screen, cell-based, HEK293, calcium dye fluorescence, uHTS | CRF-induced calcium fluorescence | inhibition, % at 11.8 µM | hit rate 0.59% among 350,000;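 active = inhibition of the ligand-induced calcium signal above about 50% at the single tested concentration, limit read from the data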
PKA-R1A act: activators of PKA-R1A holoenzyme, primary screen, biochemical, fluorescence polarization, Cy5-IP20, bovine R1A, mouse PKAc | cAMP-dependent protein kinase type I-alpha regulatory subunit (Bos taurus) + … | PKA-R1A dissociation; scaled: DMSO 0%, 113 µM cGMP 100% | activation, % at 11.4 µM | hit rate 0.083% among 340,000 | AID 504707, 2011;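 active = percent activation above the mean of all tested compounds plus 3 SD, cut at about 19% in these data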;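 also: higher means more PKAc released from R1A so a rise in polarization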
SIRT5 block: SIRT5 desuccinylase inhibitors, primary screen, biochemical, fluorescence imaging, single point, set 5 | NAD-dependent protein deacylase sirtuin-5, mitochondrial (Homo sapiens), Q9NXA8 | hit rate 1.1% among 330,000 | inhibition, % at 15 µM | Purified SirT5, succinyl-peptide AMC, trypsin-coupled fluorescence; in the data active = inhibition above about 15%
PKA-R2B activ: activators of PKA-R2B holoenzyme, primary screen, biochemical, fluorescence polarization, Cy5-IP20, human | cAMP-dependent protein kinase catalytic subunit beta (Homo sapiens) + cAMP-dependent … | PKA-R2B holoenzyme dissociation; R2B truncated from residue 108, S112A mutant; 0% DMSO only, 100% 113 µM cGMP | activation, % at 11.4 µM | hit rate 0.079% among 340,000;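 active = activation above a cutoff set at the mean over all compounds plus 3 SD, cut at about 18% in these data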;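 also: higher means more holoenzyme dissociation and a rise in polarization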
Target sequence (P31323 whole entry, looked up, other chains not shown, the tested form may be a part): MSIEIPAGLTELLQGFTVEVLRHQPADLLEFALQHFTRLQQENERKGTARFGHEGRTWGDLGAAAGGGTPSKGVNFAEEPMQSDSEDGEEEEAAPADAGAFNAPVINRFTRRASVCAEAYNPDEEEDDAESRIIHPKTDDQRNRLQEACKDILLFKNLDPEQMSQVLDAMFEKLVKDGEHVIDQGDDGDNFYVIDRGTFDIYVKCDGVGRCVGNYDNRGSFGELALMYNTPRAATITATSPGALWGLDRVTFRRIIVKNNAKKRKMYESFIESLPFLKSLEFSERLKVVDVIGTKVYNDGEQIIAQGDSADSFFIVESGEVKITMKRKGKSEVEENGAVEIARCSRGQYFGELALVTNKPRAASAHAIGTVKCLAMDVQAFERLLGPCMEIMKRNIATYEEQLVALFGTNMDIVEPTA
S100A4 MyoIIA: inhibitors of S100A4-myosin IIA peptide binding, primary screen, biochemical, fluorescence polarization, TAMRA-MyoIIA peptide; Protein S100-A4 (Homo sapiens), P26447; inhibition, % at 10.7 µM; hit rate 0.14% among 360,000;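 active = mean inhibition of at least 70% across replicates, with every replicate also reaching that level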
Target sequence (P26447 whole entry, looked up): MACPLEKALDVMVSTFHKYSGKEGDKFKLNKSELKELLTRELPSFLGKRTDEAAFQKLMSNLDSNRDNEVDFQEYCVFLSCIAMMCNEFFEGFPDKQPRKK
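incubation = readout 5 min after mixing, signal stable up to 60 min | system = S100A4 monomer protein | buffer or medium = HEPES pH 7.2 with CaCl2, KCl, NaCl, DTT, Triton | benchmarks = neutral control DMSO, positive control TFP | also added = fluorescent myosin IIA peptide, 5 nM | compound dosing = one concentration per compound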
Of the large screens only hits and unclear results are named; the others gave an inactive call.

COc1ccc(NC(=O)Nc2ccc3c(c2)CC(=O)N([C@@H](C)CO)C[C@H](C)[C@H](CN(C)S(=O)(=O)c2ccc(F)cc2)O3)cc1	none (no result: CRFBP-R2 block, PKA-R1A act, PKA-R2B activ)
O=C(Nc1ccc(Cl)cc1)N1C[C@H]2[C@@H](c3ccccc31)[C@@H](CO)N2CC1CCCC1	none (no result: CRFBP-R2 block, PKA-R1A act, PKA-R2B activ)
Cc1cc2cc(CNC(=O)Nc3cccc(Cl)c3)ccc2n1C	S100A4 MyoIIA 78 (no result: SIRT5 block)
C[C@@H]1CN([C@@H](C)CO)C(=O)c2cc(NS(=O)(=O)c3ccc(F)cc3)ccc2O[C@H]1CN(C)Cc1ccc(-c2ccccc2)cc1	none (no result: CRFBP-R2 block, PKA-R1A act, PKA-R2B activ)
O=C(CCN1C(=O)/C(=C\c2ccccc2Cl)SC1=S)Nc1cccnc1	none
CNC[C@H]1Oc2cc(C#CC3CCCC3)ccc2S(=O)(=O)N([C@H](C)CO)C[C@H]1C	none (no result: CRFBP-R2 block, PKA-R1A act, PKA-R2B activ)
Cc1cc(C)c(S(=O)(=O)NCc2ccc3c(c2)cc(C)n3C)c(C)c1	S100A4 MyoIIA 83
O=C(O)C[C@@H]1C[C@H]2c3cc(NC(=O)Nc4ccc(F)cc4)ccc3O[C@H]2[C@H](CO)O1	none (no result: CRFBP-R2 block, PKA-R1A act, PKA-R2B activ)
CC(=O)NC1=NC(=O)/C(=C/c2cc(C)n(-c3cccc(C(=O)O)c3)c2C)S1	SIRT5 block 20 (no result: PKA-R1A act, PKA-R2B activ)
CCc1ccc([C@@H]2CC=C(C(=O)O)[C@H](c3ccc(C(C)(C)C)cc3)N2S(=O)(=O)c2ccc(C)cc2)cc1	CRFBP-R2 block 50, SIRT5 block 22
Cc1noc(C)c1S(=O)(=O)Nc1ccc2c(c1)CC(=O)N([C@H](C)CO)C[C@@H](C)[C@@H](CN(C)Cc1ccc(Cl)c(Cl)c1)O2	none (no result: CRFBP-R2 block, PKA-R1A act, PKA-R2B activ)
CN(CC(=O)N1CCN(C2CCCCC2)CC1)S(=O)(=O)c1cccc2nsnc12	SIRT5 block 22.1
CS(=O)(=O)N1CC2(C1)[C@@H](c1ccccc1)[C@@H](CO)N2CC1CC1	none (no result: CRFBP-R2 block, PKA-R1A act, PKA-R2B activ)
COc1ccc2c3c(n(C)c2c1)[C@@H](CO)N(C(=O)C1CCOCC1)CC31CCN(Cc2cccc(F)c2)CC1	none (no result: CRFBP-R2 block, PKA-R1A act, PKA-R2B activ)
Cc1nc2c(=O)[nH]c(=S)[nH]c2[nH]c1=O	SIRT5 block 41.4
COc1ccc(C(C(=O)NC2CCCCC2)N(C(=O)c2sc(C)nc2C)c2ccc(OC)cc2)cc1 (stereo not drawn)	CRFBP-R2 block 64
Cc1noc(C)c1NC(=O)Nc1ccc2c(c1)CC(=O)N([C@@H](C)CO)C[C@@H](C)[C@@H](CN(C)C)O2	none (no result: CRFBP-R2 block, PKA-R1A act, PKA-R2B activ)
COc1ccc(CSCC(=O)N/N=C/c2ccc(OCC(=O)NCc3ccco3)cc2)cc1	none (no result: SIRT5 block, S100A4 MyoIIA)
CC[C@@H]1CCCCc2ccccc2[C@H](C(=O)C[C@H](O)CC(C)=O)OC1=O	CRFBP-R2 block 51 (no result: SIRT5 block)
CCOC(=O)c1c(CC(C)C)csc1N	CRFBP-R2 block 55.1
CN(C)CCCN(C(=O)c1ccco1)c1nc2ccc(F)cc2s1	SIRT5 block 19
Cc1ccccc1CN1CCN(Cc2ccc3cccc(F)c3n2)CC1CCO (stereo not drawn)	SIRT5 block 36
Cc1ccc(S(=O)(=O)Nc2cc(=O)[nH]c(SCC(=O)Nc3cccc(C(F)(F)F)c3)n2)cc1	CRFBP-R2 block 109.9
C[C@H]1CN([C@@H](C)CO)C(=O)Cc2cc(NS(=O)(=O)c3ccccc3)ccc2O[C@H]1CN(C)C(=O)NC1CCCCC1	none (no result: CRFBP-R2 block, PKA-R1A act, PKA-R2B activ)
O=C(O)C1CCC(Cn2c(SCc3cc(=O)n4cc(Br)ccc4n3)nc3ccsc3c2=O)CC1 (stereo not drawn)	SIRT5 block 16.7
C[C@@H]1CN([C@@H](C)CO)C(=O)c2cc(NS(=O)(=O)c3ccc(Cl)cc3)ccc2O[C@@H]1CN(C)Cc1ccc(C(=O)O)cc1	none (no result: CRFBP-R2 block, PKA-R1A act, PKA-R2B activ)
O=C(COc1ccc(Cl)cc1Cl)Nc1ccccc1NS(=O)(=O)c1cccs1	CRFBP-R2 block 51
Cc1cccc(NC(=O)NCc2ccc3c(c2)cc(C)n3C)c1	none
O=C(O)c1cnn(-c2nc(-c3ccc(Cl)c(Cl)c3)cs2)c1C(F)(F)F	CRFBP-R2 block 50
Fc1ccc(CNC2CCN(Cc3ccccc3)CC2)cc1	SIRT5 block 20.7
O=C(CCC(=O)c1ccc(Br)cc1)Nc1cccnc1	none (no result: SIRT5 block)

Screening data: PubChem BioAssay, several laboratories
